ChEMBL document CHEMBL4196207, “Medermycin-Type Naphthoquinones from the Marine-Derived Streptomyces sp. XMA39” (J Nat Prod, 2018)
Values after ≈ are worked out from the molar mass of the structure shown. Positions of bridges follow the written chain, without caps; N, C: chain ends. Non-standard residues stand in square brackets, D forms with d. Residues, ends and D or L forms follow the SMILES beside them. *: point of attachment. Octanoyl(6-Me) = CCC(C)CCCCC(=O)*; Dab = NCC[C@H](N)C(=O)O

How the values were obtained:
Staphylococcus aureus = test: Antimicrobial activity against methicillin-resistant Staphylococcus aureus ATCC 43300 after 12 hrs by microdilution method; assay type: functional; conditions: ATCC 43300, 12 h
Procedure, shortened: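 Broth microdilution. Compound stock of 10 mg/mL in DMSO was serially diluted with microbial cell suspension to a series of concentrations in 96-well plates. Plates were incubated at 37 °C for 12 h. MIC is the lowest concentration that stays completely clear against a black background. Vancomycin served as positive control. Tests were run in triplicate.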

Escherichia coli = test: Antimicrobial activity against Escherichia coli ATCC 25922 after 12 hrs by microdilution method; assay type: functional; conditions: ATCC 25922, 12 h
Procedure, shortened: (§1)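 Broth microdilution in 96-well plates. A 10 mg/mL DMSO stock was serially diluted in microbial cell suspension, 200 μL final. Plates were incubated at 37 °C for 12 h. MIC was read as the lowest concentration completely clear against a black background. Triplicate. E. coli strain ATCC 25922; C. albicans strain not specified.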

PC-3 = test: Cytotoxicity against human PC3 cells after 72 hrs by SRB assay; assay type: functional, cell-based; conditions: PC-3, 72 h
Procedure, shortened: (§2)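 SRB assay. Cells were seeded 24 h, then given a range of compound concentrations for 72 h at 37 °C. Fixed with cold 10% TCA for 2 h at 4 °C, washed, stained with 0.4% SRB, rinsed with 1% acetic acid, and dye dissolved in 10 mM Tris. OD read at 515 nm. IC50 by the Reed–Muench method.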

Candida albicans = test: Antimicrobial activity against Candida albicans after 12 hrs by microdilution method; assay type: functional; procedure, shortened: as §1
[1] = molecular target: Rho-associated protein kinase 2 (Homo sapiens, UniProt O75116); test: Inhibition of ROCK2 (unknown origin) using SKT S2 as substrate measured after 30 mins by HTRF assay
Rho-associated protein kinase 2, sequence (O75116 whole entry): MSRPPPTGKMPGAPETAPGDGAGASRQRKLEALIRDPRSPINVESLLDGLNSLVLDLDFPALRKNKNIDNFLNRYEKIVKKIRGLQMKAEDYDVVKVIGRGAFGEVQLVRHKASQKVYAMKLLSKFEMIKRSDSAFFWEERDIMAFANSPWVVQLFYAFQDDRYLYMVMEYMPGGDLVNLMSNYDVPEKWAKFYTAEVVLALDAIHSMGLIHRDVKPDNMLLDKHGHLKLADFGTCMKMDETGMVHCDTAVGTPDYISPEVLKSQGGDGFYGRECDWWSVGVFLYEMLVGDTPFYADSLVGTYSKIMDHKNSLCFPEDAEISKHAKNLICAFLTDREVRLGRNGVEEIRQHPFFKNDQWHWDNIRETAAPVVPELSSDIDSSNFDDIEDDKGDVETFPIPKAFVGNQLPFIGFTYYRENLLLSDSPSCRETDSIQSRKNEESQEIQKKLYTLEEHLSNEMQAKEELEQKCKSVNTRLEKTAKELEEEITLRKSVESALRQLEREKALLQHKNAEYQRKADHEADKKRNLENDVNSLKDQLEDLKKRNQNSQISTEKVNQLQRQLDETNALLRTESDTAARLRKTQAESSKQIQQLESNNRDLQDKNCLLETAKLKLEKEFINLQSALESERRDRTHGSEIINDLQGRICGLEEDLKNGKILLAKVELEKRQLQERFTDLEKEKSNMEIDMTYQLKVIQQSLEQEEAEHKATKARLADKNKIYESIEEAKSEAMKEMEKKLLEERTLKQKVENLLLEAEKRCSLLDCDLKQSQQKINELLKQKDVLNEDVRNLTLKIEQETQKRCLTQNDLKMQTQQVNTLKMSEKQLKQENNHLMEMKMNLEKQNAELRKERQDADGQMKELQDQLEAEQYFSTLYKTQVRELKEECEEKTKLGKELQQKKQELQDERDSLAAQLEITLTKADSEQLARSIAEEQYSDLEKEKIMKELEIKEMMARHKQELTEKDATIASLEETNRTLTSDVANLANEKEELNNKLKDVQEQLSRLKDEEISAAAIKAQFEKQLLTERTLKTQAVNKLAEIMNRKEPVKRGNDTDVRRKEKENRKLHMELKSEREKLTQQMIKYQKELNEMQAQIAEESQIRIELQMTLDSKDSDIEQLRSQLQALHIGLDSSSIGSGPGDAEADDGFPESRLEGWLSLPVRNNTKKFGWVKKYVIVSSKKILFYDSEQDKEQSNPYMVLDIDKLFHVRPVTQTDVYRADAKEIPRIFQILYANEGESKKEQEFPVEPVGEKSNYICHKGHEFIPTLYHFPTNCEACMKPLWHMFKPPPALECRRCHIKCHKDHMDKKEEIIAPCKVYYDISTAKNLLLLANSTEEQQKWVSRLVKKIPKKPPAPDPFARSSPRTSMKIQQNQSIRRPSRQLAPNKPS
Procedure, shortened: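 HTRF KinEASE format. Compound dilutions were added to a substrate/enzyme/ATP mixture and incubated 0.5 h at 37 °C. SA-XL665 and STK antibody–cryptate were then added, followed by 1 h at room temperature before HTRF read-out. Triplicate.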

HCT-116 = test: Cytotoxicity against human HCT116 cells after 72 hrs by SRB assay; assay type: functional, cell-based; conditions: HCT-116, 72 h; procedure, shortened: as §2

SMILES | MIC (Staphylococcus aureus) [µg/mL] | MIC (Escherichia coli) [µg/mL] | IC50 (PC-3) [µM] | MIC (Candida albicans) [µg/mL] | IC50 [1] [µM] | IC50 (HCT-116) [µM]
COC(=O)C[C@H]1O[C@H](C)c2c(oc(=O)c3ccc([C@H]4C[C@@H](N(C)C)[C@H](O)[C@@H](C)O4)c(O)c3c2=O)[C@H]1O | 15 (≈ 29.7 µM) | 10 (≈ 19.8 µM) | > 40 | 10 (≈ 19.8 µM) | > 20 | > 40
COC(=O)C[C@@H]1C[C@@]2(O)C(=O)c3ccc([C@H]4C[C@@H](N(C)C)[C@H](O)[C@@H](C)O4)c(O)c3C(=O)[C@]2(O)[C@@H](C)O1 | 6 (≈ 11.8 µM) | 5 (≈ 9.85 µM) | 16 | 9 (≈ 17.7 µM) | > 20 | 4.4
C[C@H]1O[C@@H]2CC(=O)O[C@@H]2c2oc(=O)c3ccc([C@H]4C[C@@H](N(C)C)[C@H](O)[C@@H](C)O4)c(O)c3c(=O)c21 | 12 (≈ 25.3 µM) | 8 (≈ 16.9 µM) | > 40 | 7 (≈ 14.8 µM) | > 20 | > 40
COC(=O)C[C@H]1OC(C)=C2C(=O)c3c(ccc([C@H]4C[C@@H](N(C)C)[C@H](O)[C@@H](C)O4)c3O)C(=O)C2=C1O | 3 (≈ 6.15 µM) | 4 (≈ 8.21 µM) | 19 | 6 (≈ 12.3 µM) | 9 | 2.9
CCC(C)CCCCC(=O)N[C@@H](CCN)C(=O)N[C@H](C(=O)N[C@@H](CCN)C(=O)N[C@H]1CCNC(=O)[C@H]([C@@H](C)O)NC(=O)[C@H](CCN)NC(=O)[C@H](CCN)NC(=O)[C@H](CC(C)C)NC(=O)[C@@H](Cc2ccccc2)NC(=O)[C@H](CCN)NC1=O)[C@@H](C)O (some centres not stated) ({Octanoyl(6-Me)}-[Dab]T[Dab][Dab][Dab][dF]L[Dab][Dab]T; lactam 4-C) | – | 2 (≈ 1.66 µM) | – | – | – | –
C[C@@H]1[C@H](O)[C@@H](C)/C=C/C=C/C=C/C=C/C=C/C=C/C=C/[C@H](O[C@@H]2O[C@H](C)[C@@H](O)[C@H](N)[C@@H]2O)C[C@@H]2O[C@](O)(C[C@@H](O)C[C@@H](O)[C@H](O)CC[C@@H](O)C[C@@H](O)CC(=O)O[C@H]1C)C[C@H](O)[C@H]2C(=O)O [AMPHOTERICIN B] | – | – | – | 2 (≈ 2.16 µM) | – | –
C[C@H]1O[C@@H]2CC(=O)O[C@@H]2C2=C1C(=O)c1c(ccc([C@H]3C[C@@H](N(C)C)[C@H](O)[C@@H](C)O3)c1O)C2=O [LACTOQUINOMYCIN] | 0.25 (≈ 0.546 µM) | 2 (≈ 4.37 µM) | 0.015 | 5 (≈ 10.9 µM) | 0.011 | 0.043
